Among the data in ChEMBL document CHEMBL5653631, “A Potent and Selective ULK1 Inhibitor Suppresses Autophagy and Sensitizes Cancer Cells to Nutrient Stress” (iScience, 2018) are fold change (FC) and inhibition values, retold here.

Experiment [1] concerns the target T1, Activin receptor type-1 (Homo sapiens) (UniProt Q04771).
T1 sequence (whole entry): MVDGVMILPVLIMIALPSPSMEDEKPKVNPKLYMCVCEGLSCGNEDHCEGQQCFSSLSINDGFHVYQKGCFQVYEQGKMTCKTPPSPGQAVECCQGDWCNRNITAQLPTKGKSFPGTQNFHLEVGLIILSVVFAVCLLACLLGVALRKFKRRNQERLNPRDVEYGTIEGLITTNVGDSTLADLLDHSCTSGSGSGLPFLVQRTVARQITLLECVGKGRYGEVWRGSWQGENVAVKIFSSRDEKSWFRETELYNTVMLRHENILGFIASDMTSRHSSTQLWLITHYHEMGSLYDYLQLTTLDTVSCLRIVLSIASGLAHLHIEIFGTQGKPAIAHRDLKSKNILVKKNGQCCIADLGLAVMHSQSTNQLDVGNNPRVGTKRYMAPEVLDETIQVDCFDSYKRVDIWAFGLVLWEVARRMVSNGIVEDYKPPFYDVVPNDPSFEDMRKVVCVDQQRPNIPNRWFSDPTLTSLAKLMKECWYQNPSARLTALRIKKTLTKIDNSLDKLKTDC
The experiment is described as follows: Inhibition of human recombinant ALK2 at 40 nM related to control ULK1. Summed up:
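Radiometric activity assays in a panel of 327 human recombinant kinases, each run in duplicate at one inhibitor concentration. Activity remaining is expressed as percent of vehicle control, and percent inhibition is calculated as 100% minus percent activity remaining.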

The target of experiment [2] is Serine/threonine-protein kinase 25 (Homo sapiens) (UniProt O00506). The experiment can be described thus: Inhibition of human recombinant YSK1 at 40 nM in presence of ATP by radiometric assay relative to control.
Experiment [3] addresses Tyrosine-protein kinase Fgr (Homo sapiens) (UniProt P09769). The experiment can be described thus: Inhibition of human recombinant FGR at 40 nM related to control ULK1.
Experiment [4] deals with T2, Serine/threonine-protein kinase ULK2 (Homo sapiens) (UniProt Q8IYT8).
T2 sequence (whole entry): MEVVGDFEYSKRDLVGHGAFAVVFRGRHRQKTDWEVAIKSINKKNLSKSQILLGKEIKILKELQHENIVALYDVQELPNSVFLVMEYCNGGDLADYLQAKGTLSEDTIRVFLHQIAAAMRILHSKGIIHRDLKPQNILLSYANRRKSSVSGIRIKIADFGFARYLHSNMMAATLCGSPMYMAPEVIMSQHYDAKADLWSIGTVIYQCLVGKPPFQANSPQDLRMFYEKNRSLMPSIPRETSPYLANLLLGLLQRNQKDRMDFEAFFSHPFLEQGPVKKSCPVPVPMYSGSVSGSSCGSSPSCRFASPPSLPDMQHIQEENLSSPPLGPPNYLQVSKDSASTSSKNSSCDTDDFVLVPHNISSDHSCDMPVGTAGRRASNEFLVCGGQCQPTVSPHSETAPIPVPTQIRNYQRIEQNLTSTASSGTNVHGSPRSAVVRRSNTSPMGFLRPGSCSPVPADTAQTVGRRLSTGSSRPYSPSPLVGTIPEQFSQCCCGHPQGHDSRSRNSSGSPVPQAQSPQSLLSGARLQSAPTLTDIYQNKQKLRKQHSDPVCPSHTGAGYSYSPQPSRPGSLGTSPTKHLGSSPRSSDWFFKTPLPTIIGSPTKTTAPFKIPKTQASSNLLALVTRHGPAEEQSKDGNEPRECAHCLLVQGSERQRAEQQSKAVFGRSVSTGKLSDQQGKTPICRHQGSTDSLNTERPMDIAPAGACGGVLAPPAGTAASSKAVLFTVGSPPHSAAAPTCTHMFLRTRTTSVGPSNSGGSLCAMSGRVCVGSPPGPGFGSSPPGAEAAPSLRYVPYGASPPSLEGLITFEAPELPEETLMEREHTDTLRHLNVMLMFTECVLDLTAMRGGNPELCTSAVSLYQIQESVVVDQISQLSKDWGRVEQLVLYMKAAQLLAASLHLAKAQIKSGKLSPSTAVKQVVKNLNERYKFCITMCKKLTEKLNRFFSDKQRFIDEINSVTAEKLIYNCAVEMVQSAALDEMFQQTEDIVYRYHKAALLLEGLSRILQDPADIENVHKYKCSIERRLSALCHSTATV
The experiment is described as follows: Inhibition of human recombinant ULK2 at 40 nM in presence of ATP by radiometric assay relative to control.

Experiment [5] concerns the target T3, SNF-related serine/threonine-protein kinase (Homo sapiens) (UniProt Q9NRH2).
T3 sequence (whole entry): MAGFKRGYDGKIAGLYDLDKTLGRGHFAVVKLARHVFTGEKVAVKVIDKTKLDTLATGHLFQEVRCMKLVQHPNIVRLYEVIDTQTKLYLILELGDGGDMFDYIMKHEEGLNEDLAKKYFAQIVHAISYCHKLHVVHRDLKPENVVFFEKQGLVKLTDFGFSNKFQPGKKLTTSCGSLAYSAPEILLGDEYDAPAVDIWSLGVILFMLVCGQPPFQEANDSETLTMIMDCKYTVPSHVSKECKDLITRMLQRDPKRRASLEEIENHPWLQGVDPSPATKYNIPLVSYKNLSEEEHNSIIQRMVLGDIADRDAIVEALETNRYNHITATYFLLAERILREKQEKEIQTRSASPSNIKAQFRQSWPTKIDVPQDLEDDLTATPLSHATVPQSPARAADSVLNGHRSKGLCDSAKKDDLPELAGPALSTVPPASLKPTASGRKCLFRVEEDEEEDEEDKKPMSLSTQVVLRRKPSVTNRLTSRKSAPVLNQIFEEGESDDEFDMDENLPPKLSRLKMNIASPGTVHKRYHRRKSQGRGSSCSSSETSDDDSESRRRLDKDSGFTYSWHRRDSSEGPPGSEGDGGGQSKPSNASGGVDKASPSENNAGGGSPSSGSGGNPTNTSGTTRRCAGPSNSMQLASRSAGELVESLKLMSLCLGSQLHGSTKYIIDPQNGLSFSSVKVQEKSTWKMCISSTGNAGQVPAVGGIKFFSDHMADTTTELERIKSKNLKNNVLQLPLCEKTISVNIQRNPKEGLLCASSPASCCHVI
The experiment is described as follows: Inhibition of human recombinant SNRK at 500 nM related to control ULK1.

Experiment [6] concerns the target Mitogen-activated protein kinase kinase kinase 20 (Homo sapiens) (UniProt Q9NYL2). The experiment can be described thus: Inhibition of human recombinant ZAK at 500 nM related to control ULK1.
The target in experiment [7] is T4, Testis-specific serine/threonine-protein kinase 3 (Homo sapiens) (UniProt Q96PN8).
T4 sequence (whole entry): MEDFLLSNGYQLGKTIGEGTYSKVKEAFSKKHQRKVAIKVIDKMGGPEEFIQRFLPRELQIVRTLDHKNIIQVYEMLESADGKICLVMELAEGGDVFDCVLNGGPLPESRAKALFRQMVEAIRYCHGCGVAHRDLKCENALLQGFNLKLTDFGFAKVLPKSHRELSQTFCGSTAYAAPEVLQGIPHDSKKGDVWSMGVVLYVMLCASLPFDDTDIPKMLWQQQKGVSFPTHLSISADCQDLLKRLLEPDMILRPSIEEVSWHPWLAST
The experiment is described as follows: Inhibition of human recombinant TSSK3 at 15 nM in presence of ATP by radiometric assay relative to control.

Chain of Mitogen-activated protein kinase kinase kinase 20 (Homo sapiens) (Q9NYL2 2-800 limits assumed): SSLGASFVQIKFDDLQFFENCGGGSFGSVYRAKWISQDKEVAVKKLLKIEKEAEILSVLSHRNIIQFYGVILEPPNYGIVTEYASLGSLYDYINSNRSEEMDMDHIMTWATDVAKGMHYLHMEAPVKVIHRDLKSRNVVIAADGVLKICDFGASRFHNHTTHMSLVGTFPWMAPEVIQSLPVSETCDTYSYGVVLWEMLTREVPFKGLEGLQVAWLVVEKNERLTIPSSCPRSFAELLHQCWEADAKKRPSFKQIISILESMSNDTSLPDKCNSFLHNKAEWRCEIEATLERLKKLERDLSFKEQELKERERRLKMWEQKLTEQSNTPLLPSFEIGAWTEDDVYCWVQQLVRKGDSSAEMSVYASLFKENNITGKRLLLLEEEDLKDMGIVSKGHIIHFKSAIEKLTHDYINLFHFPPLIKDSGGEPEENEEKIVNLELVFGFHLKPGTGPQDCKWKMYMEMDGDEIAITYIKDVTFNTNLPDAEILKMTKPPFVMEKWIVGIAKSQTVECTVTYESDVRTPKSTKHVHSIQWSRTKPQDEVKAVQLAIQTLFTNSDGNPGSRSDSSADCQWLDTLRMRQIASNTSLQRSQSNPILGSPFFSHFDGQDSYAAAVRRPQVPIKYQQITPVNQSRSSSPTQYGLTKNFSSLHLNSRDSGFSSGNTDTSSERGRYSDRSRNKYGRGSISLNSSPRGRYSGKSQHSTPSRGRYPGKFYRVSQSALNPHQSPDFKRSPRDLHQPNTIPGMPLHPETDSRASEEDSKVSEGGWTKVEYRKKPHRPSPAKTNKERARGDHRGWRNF
Chain of Serine/threonine-protein kinase 25 (Homo sapiens) (O00506 whole entry, looked up): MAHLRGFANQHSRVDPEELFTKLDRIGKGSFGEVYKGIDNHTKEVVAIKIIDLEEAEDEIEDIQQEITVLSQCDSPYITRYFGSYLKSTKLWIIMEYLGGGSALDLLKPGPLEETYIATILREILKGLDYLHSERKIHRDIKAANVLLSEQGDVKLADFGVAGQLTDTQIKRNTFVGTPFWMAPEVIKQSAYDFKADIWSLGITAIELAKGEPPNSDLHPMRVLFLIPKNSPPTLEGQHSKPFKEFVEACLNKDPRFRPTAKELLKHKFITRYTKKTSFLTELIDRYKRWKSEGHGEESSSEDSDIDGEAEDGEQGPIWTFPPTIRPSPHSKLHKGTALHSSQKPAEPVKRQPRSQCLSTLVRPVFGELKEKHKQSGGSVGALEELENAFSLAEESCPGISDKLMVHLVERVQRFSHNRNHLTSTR
Chain of Tyrosine-protein kinase Fgr (Homo sapiens) (P09769 2-529 limits assumed): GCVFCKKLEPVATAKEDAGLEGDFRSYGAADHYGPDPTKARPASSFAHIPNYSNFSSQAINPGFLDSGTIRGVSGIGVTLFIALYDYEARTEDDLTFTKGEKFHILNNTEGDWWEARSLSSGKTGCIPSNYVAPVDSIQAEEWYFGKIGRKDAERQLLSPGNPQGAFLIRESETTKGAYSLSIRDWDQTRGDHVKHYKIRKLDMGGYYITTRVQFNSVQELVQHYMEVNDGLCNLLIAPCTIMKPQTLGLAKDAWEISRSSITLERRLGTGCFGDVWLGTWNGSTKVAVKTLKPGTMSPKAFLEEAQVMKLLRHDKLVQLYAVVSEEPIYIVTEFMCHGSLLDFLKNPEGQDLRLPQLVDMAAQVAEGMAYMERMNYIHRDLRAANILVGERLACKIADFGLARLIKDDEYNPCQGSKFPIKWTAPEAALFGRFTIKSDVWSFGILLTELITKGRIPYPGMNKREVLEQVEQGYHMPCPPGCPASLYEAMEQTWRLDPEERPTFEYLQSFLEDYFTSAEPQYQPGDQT

Regarding `O=C(N[C@@H](C1CC1)C(F)(F)F)c1cc(-c2cnn3cc(-c4ccc(F)cc4)cnc23)cs1`, the fold change (FC) in experiment [1] came out at 0.77; in experiment [3], 0.05. The inhibition (usually the percentage by which the read-out fell short of the control) is 0% in experiment [2] and 46% in experiment [4].

Turning to `CNC(=O)c1ccccc1Oc1nc(Nc2cc(OC)c(OC)c(OC)c2)ncc1Br`, the fold change (FC) in experiment [5] worked out at 0; in experiment [6], 0.01.

Regarding `CC(C)[C@H](NC(=O)c1cc(-c2cnn3cc(-c4ccc(OCCN5CCCCC5)cc4)cnc23)cs1)C(F)(F)F`, the inhibition in experiment [7] amounted to 14%.
